Results: ChEMBL document CHEMBL1124239, “Decomposition of N-(2-chloroethyl)-N-nitrosocarbamoyl amino acid amides” (J Med Chem, 1988)

How the values were obtained:
[1] = Rate constant at a concentration of 2.54M*10e-3 was determined; assay type: ADME
How it was run: (§1)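 Decomposition was followed in aqueous solution. Rate constants and half-lives were calculated assuming apparent first-order kinetics.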

Mus musculus [2] = assay: Increase in life span was tested after administration of single maximal effective ip dose at 20 mg/kg (0.08 mmol/kg) in L1210 leukemia mice; assay type: functional; conditions: route intraperitoneal
How it was run: (§2)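 L1210 leukemia-bearing mice got a single ip dose on the first day after transplantation. Read-out was median survival in days, treated (T) versus control (C). %ILS = (T − C)/C × 100. Doses are given in both mg/kg and mmol/kg; "tox" marks doses that were toxic.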

[3] = Half-life evaluated in 0.1 M phosphate buffer, 37 degree Centigrade.; assay type: ADME; how it was run: as §1
Mus musculus [4] = assay: Increase in life span was tested after administration of single ip dose at 40 mg/kg (0.16 mmol/kg) in L1210 leukemia mice; Toxic; assay type: toxicity, organism-based; set-up: dose 40 mg/kg, route intraperitoneal; conditions: in vivo; how it was run: as §2
Mus musculus [5] = assay: Increase in life span was tested after administration of single maximal effective ip dose at 20 mg/kg (0.11 mmol/kg) in L1210 leukemia in mice; assay type: functional; conditions: route intraperitoneal; how it was run: as §2
Mus musculus [6] = assay: Increase in life span was tested after administration of single ip dose at 38 mg/kg (0.21 mmol/kg) in L1210 leukemia in mice; Toxic; assay type: toxicity, organism-based; set-up: dose 38 mg/kg, route intraperitoneal; conditions: in vivo; how it was run: as §2
Mus musculus [7] = assay: Increase in life span was tested after administration of single ip dose at 200 mg/kg (0.8 mmol/kg) in L1210 leukemia in mice; Toxic; assay type: toxicity, organism-based; set-up: dose 200 mg/kg, route intraperitoneal; conditions: in vivo; how it was run: as §2
Mus musculus [8] = assay: Increase in life span was tested after administration of single maximal effective ip dose at 100 mg/kg (0.4 mmol/kg) in L1210 leukemia in mice; assay type: functional; conditions: route intraperitoneal; how it was run: as §2

| Compound | k [1] | ILS at 20 mg/kg (Mus musculus [2]) | half-life [3] | ILS (Mus musculus [4]) | ILS at 20 mg/kg (Mus musculus [5]) | ILS (Mus musculus [6]) | ILS (Mus musculus [7]) | ILS at 100 mg/kg (Mus musculus [8]) |
| --- | --- | --- | --- | --- | --- | --- | --- | --- |
| CC(C)C(NC(=O)N(CCCl)N=O)C(N)=O (stereo not given) | 0.0452 min⁻¹ | 212% | 0.258 h | Toxic |  |  |  |  |
| O=NN(CCCl)C(=O)NCCCl [CARMUSTINE] |  |  |  |  | 115% | Toxic |  |  |
| NC(=O)C1CCCN1C(=O)N(CCCl)N=O (stereo not given) | 0.00274 min⁻¹ |  | 4.26 h |  |  |  | Toxic | 420% |
